How the values were obtained:
[1] = target: Platelet-activating factor receptor (Rattus norvegicus) (UniProt P46002); assay: In vivo dose administered intravenously to inhibit PAF-induced hypotension (PAF-Antagonistic activity) in normotensive rats by 56%.; assay type: functional, organism-based
How it was run: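 Male Sprague-Dawley rats, 180-220 g, anesthetized with sodium pentobarbital ip; blood pressure recorded from left carotid artery. Compound given iv in saline (1 mL/kg) via femoral vein 3 min before PAF 0.5 μg/kg iv; initial dose 5 mg/kg. Percentage inhibition of PAF-induced hypotension calculated versus vehicle-treated controls.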

[2] = target: Platelet-activating factor receptor (Mus musculus) (UniProt Q62035); assay: Oral dose required to inhibit PAF-induced mortality (PAF-Antagonistic activity)in mice by 50%.; assay type: functional; conditions: Mus sp.
How it was run: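 Male Swiss mice, 22-26 g, in groups of 10. Compound or saline given po (20 mL/kg) 60 min before C18-PAF 100 µg/kg plus propranolol 1 mg/kg by tail vein. ID50 from percent inhibition of mortality versus controls.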

[3] = target: Platelet-activating factor receptor (Rattus norvegicus) (UniProt P46002); assay: In vivo dose administered intravenously to inhibit PAF-induced hypotension (PAF-Antagonistic activity) in normotensive rats by 57%.; assay type: functional, organism-based

Chain of Platelet-activating factor receptor (Rattus norvegicus) (P46002 whole entry): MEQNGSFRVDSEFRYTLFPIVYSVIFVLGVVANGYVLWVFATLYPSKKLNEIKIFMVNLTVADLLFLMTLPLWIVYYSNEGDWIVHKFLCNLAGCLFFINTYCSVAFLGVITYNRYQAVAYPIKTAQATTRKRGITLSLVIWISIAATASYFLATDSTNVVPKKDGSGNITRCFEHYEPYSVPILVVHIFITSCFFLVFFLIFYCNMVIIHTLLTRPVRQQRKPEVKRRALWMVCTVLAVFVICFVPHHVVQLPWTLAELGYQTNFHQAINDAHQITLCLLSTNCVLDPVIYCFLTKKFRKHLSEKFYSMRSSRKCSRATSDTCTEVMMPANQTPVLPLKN
Chain of Platelet-activating factor receptor (Mus musculus) (Q62035 whole entry): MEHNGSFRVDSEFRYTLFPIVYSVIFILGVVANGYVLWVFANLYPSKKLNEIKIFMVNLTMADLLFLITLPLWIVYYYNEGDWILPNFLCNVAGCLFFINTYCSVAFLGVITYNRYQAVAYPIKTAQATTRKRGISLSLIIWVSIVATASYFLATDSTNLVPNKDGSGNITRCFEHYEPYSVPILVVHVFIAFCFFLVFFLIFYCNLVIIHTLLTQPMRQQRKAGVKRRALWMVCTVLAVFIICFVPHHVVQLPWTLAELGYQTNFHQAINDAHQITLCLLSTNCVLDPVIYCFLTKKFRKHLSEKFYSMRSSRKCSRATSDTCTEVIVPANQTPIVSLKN

| ID50 [3] | SMILES | ID50 [1] | ID50 [2] |
| --- | --- | --- | --- |
| – | N#CC(c1cccnc1)N1CCN(C(=O)Cc2ccc3ccccc3c2)CC1 (stereo not drawn) | 5 mg/kg | – |
| 5 mg/kg | N#CC(c1cccnc1)N1CCN(C(=O)CCCc2ccccc2)CC1 (stereo not drawn) | – | 50 mg/kg |
